Experimental data of several laboratories.
Lines come from different studies, so protocols differ.
Target: Mitogen-activated protein kinase 8 (MAPK8, Homo sapiens, UniProt P45983)

`O=c1nc(-c2ccccn2)sc2ccccc12` gave a remaining binding of 100% (binding; competition with immobilised ligand; 1 µM).
With `CN(C)c1ncc(F)c(-c2cnn3ncccc23)n1` the remaining binding was 76% (binding; competition with immobilised ligand; 1 µM).
For `Nc1ncc2c(n1)-c1c([nH]c3ccc(C#CC4CC4)cc13)CCCC2`, the remaining binding was 66% (binding; competition with immobilised ligand; 1 µM).
`c1cncc(-c2cccc(Nc3nccc(NC4CCCCC4)n3)c2)c1` has a remaining binding of 24% (binding; competition with immobilised ligand; 10 µM).
The remaining binding of `C[C@@H]1CN(c2ccc3ncc(-c4ccc5[nH]nc(C6CC6)c5c4)n3n2)C[C@H](C)O1` is reported as 54% (binding; competition with immobilised ligand; 0.5 µM).
`C[C@H]1CCN(c2nccc(-c3cnn4ncccc34)n2)C1` has a remaining binding of 34% (binding; competition with immobilised ligand; 1 µM).
`C[C@H](NC(=O)c1cnc2n1[C@](C)(Cc1ccc(C#N)cc1)C(=O)N2c1cc(Cl)c(F)c(Cl)c1)C(=O)NC1(c2ccccn2)CC1` gave a remaining binding of 81% (cell-free assay; competition with immobilised ligand; 1 µM).
`N[C@H]1CCN(c2nccc(-c3cnn4ncccc34)n2)C1` gave a remaining binding of 85% (binding; competition with immobilised ligand; 1 µM).
The remaining binding of `O=C(O)c1cc(-c2ccc(C3CCNCC3)cc2)c2ccc(-c3ccc(C(F)(F)F)cc3)cc2c1` is reported as 100% (cell-free assay; competition with immobilised ligand; 1 µM).
With `O=C(c1ccc(Nc2ncc(Cl)c(-c3cc4ccccc4s3)n2)cc1)N1CCC(N2CCCC2)CC1` the remaining binding was 3% (binding; competition with immobilised ligand; 1 µM).
For `CS(=O)(=O)N1CCCC(NC(=O)[C@H](CCC2CCCCC2)NC(=O)c2ccc(CNc3ncnc4c3nnn4-c3ccccc3)cc2)C1` (stereo partly drawn), the remaining binding was 85% (cell-free assay; competition with immobilised ligand; 0.1 µM).
With `O=C(NCCCN1CCOCC1)c1ccc(Nc2ncc(Cl)c(-c3ccc(Cl)s3)n2)cc1` the remaining binding was 2.5% (binding; competition with immobilised ligand; 1 µM).
With `CCC(=O)N[C@@H]1CC[C@H](C(=O)N(C)c2ccc(-c3nc4ccccc4o3)cc2)C1` the remaining binding was 53% (cell-free assay; competition with immobilised ligand; 1 µM).
`COC(=O)Nc1nc2ccc(C(=O)c3ccccc3)cc2[nH]1` has a remaining binding of 14% (cell-free assay; competition with immobilised ligand; 10 µM).
`CN(C)c1nccc(-c2cnn3ncccc23)n1` has a remaining binding of 100% (binding; competition with immobilised ligand; 1 µM).
`COc1cnc(Nc2cccc(S(N)(=O)=O)c2)nc1N1CCN(c2ccccc2)C(=O)C1` gave a remaining binding of 76% (binding; competition with immobilised ligand; 1 µM).
The remaining binding of `Cn1nc(C(=O)NCc2ccc(C(=O)O)cc2)cc1-c1ccc2[nH]ccc2c1` is reported as 88% (cell-free assay; competition with immobilised ligand; 0.1 µM).
`O=C(NCC1CCOCC1)c1n[nH]cc1NC(=O)c1c(F)cccc1F` gave a remaining binding of 16% (binding; competition with immobilised ligand; 1 µM).
For `CN(CCCC(F)(F)F)c1nccc(-c2cnn3ncccc23)n1`, the remaining binding was 100% (binding; competition with immobilised ligand; 1 µM).
For `COCCOc1nc(-c2ccc(Cl)nc2)nc2c1CN(C(=O)c1ncn3ccccc13)CC2`, the remaining binding was 100% (cell-free assay; competition with immobilised ligand; 0.1 µM).
`CN(C)c1nccc(-c2cnc3ncccn23)n1` gave a remaining binding of 59% (binding; competition with immobilised ligand; 1 µM).
`CNC(=O)[C@@H]1CC[C@@H](n2c(-c3ccc4cnccc4c3)nc3ccc(C(=O)NCc4cccc(C(N)=O)c4)cc32)C1` has a remaining binding of 82% (binding; competition with immobilised ligand; 1 µM).
With `CN(c1nccc(-c2cnn3ncccc23)n1)C1CC1` the remaining binding was 100% (binding; 1 µM).
For `O=C(c1ccc(Nc2nccc(-c3cc4ccccc4s3)n2)cc1)N1CCC(N2CCCC2)CC1`, the remaining binding was 2.4% (binding; competition with immobilised ligand; 1 µM).
